Experimental data from ChEMBL document CHEMBL1145466, “Effects of carbapenem exposure on the risk for digestive tract carriage of intensive care unit-endemic carbapenem-resistant Pseudomonas aeruginosa strains in critically ill patients” (2007).

What was measured:
Pseudomonas aeruginosa [1] = assay: Antimicrobial activity against carbapenem-resistant Pseudomonas aeruginosa assessed as percent resistant isolates; type: functional
Outline: (§1)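 P. aeruginosa isolates came from rectal and oropharyngeal swabs of ICU patients, plated on MacConkey agar and incubated at 37°C for 48 h. Gram-negative, oxidase-positive bacilli were identified by conventional biochemical tests. Intermediate isolates were scored as resistant. Clonality was checked by PFGE (6 V/cm, 14°C, 23 h, 5–25 s pulses), read by Tenover criteria.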

Pseudomonas aeruginosa [2] = assay: Antimicrobial activity against carbapenem-resistant Pseudomonas aeruginosa isolate; type: functional; outline: as §1

Row | SMILES | Activity (Pseudomonas aeruginosa [1]) | MIC (Pseudomonas aeruginosa [2])
1 | CC(O)[C@H]1C(=O)N2C(C(=O)O)=C(SCCNC=N)C[C@H]12 (single isomer, unassigned) [IMIPENEM ANHYDROUS] | 100% | ≥ 8 µg/mL
2 | NCC[C@H](O)C(=O)N[C@@H]1C[C@H](N)[C@@H](O[C@H]2O[C@H](CN)[C@@H](O)[C@H](O)[C@H]2O)[C@H](O)[C@H]1O[C@H]1O[C@H](CO)[C@@H](O)[C@H](N)[C@H]1O [AMIKACIN] | 19% | > 16 µg/mL
3 | C[C@H]1[C@H](NC(=O)/C(=N\OC(C)(C)C(=O)O)c2csc(N)n2)C(=O)N1S(=O)(=O)O [AZTREONAM] | 33% | > 8 µg/mL
4 | CC(C)(O/N=C(\C(=O)N[C@@H]1C(=O)N2C(C(=O)[O-])=C(C[n+]3ccccc3)CS[C@H]12)c1csc(N)n1)C(=O)O [CEFTAZIDIME] | 28.5% | > 8 µg/mL
5 | O=C(O)c1cn(C2CC2)c2cc(N3CCNCC3)c(F)cc2c1=O [CIPROFLOXACIN] | 59.5% | ≥ 2 µg/mL
6 | C[C@@H](O)[C@H]1C(=O)N2C(C(=O)O)=C(S[C@@H]3CN[C@H](C(=O)N(C)C)C3)[C@H](C)[C@H]12 [MEROPENEM] | 59.5% | ≥ 8 µg/mL
7 | CCN1CCN(C(=O)N[C@@H](C(=O)N[C@@H]2C(=O)N3[C@@H]2SC(C)(C)[C@@H]3C(=O)O)c2ccccc2)C(=O)C1=O [PIPERACILLIN] | 21% | > 64 µg/mL
8 | CC1(C)S[C@@H]2[C@H](NC(=O)[C@H](C(=O)O)c3ccsc3)C(=O)N2[C@H]1C(=O)O [TICARCILLIN] | 28.5% | > 64 µg/mL
9 | NC[C@H]1O[C@H](O[C@H]2[C@H](O)[C@@H](O[C@H]3O[C@H](CO)[C@@H](O)[C@H](N)[C@H]3O)[C@H](N)C[C@@H]2N)[C@H](N)C[C@@H]1O [TOBRAMYCIN] | 55% | > 4 µg/mL
